Shown are actives, neighbours in structure and some others; about 2.9% of the full set was active somewhere.
HIV Env fusion = inhibitors of HIV-1 Env-driven cell-cell fusion, primary screen, HeLa-JRFL effector, CEM21 target cells, luciferase; inhibition, % at 12.3 µM; 360,000 tested, 1.1% active;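 active = mean replicate inhibition score of at least 50 and every replicate individually at or above 50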;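 also: 0% = plate neutral controls and 100% = maraviroc near 300 nM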
CDK5 p35 inh = inhibitors of human CDK5/p35 kinase, primary screen, biochemical, single concentration. inhibition, % at 10 µM. 330,000 tested, 0.01% active. Cyclin-dependent kinase 5 (Homo sapiens) + Cyclin-dependent kinase 5 activator 1 (Homo …. Recombinant CDK5/p35, ADP-Glo luminescence, 60 min;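 active = highest replicate inhibition of at least 50% and at least 75% of replicates reaching 50%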;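 also: plate controls were DMSO neutral control for no effect and GW8510 at 10 µM for full effect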
Target sequence (Q00535 whole entry, looked up): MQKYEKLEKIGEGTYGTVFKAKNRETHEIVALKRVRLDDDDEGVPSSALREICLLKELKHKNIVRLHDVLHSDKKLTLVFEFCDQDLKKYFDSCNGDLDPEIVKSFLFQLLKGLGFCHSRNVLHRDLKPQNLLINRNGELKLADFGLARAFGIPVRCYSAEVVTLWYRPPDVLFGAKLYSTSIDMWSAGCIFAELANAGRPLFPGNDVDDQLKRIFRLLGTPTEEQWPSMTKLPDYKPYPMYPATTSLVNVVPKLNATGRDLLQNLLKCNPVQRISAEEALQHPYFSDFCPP
Target sequence (Q15078 whole entry, looked up): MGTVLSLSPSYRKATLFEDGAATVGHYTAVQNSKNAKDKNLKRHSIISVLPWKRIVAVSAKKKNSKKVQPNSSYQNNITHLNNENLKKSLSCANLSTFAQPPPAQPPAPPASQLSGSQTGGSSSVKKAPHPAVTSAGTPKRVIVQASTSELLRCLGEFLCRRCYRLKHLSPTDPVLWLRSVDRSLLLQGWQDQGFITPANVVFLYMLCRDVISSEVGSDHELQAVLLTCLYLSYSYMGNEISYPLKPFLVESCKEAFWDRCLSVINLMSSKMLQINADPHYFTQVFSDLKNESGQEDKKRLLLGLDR
GSIS activator = GLuc luminescence reporter in INS-1E cells, primary screen for activators of glucose-dependent secretion of insulin; INS-1E GLuc reporter insulin secretion, 2-3 h; activation, % at 16.6 µM; 370,000 tested, 0.61% active; AID 743287, 2014;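 active = lowest replicate activation of at least 40%, so every replicate reaches that level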;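 also: 0% = median of neutral control wells and 100% = median of IBMX positive control wells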
Cneo AK release = Cryptococcus neoformans cell lysis inducers, primary screen, AK release luminescence, single concentration; C. neoformans lysis, adenylate kinase release luminescence, 4 h; normalised: neutral wells 0, clomiphene wells 100; lysis activity, % at 15 µM; 360,000 tested, 0.2% active;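 active = mean lysis activity across replicates of at least 80%, whatever share of replicates individually reach that level; inactive = mean lysis activity below 80%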
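Assay system: C. neoformans cells. Amount: yeast cell density of 5 × 10^6 cells/mL. Technique: AK luminescence. Buffer or medium: YPD. Times: static 4 h at 37 °C with compound, 1 h detection. Dosing: single-point compound dose. Read-out: lysis from increased AK signal.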
dFosB activator = activators of delta FosB homodimer, primary screen, biochemical, fluorescence polarization, TAMRA-CDK5 oligo, single point | Protein FosB (Mus musculus), P13346 | activation, % at 25 µM | 340,000 tested, 0.99% active | purified delta FosB; percent of positive-control signal above neutral wells;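 active = mean activation above about 17%, with every replicate also reaching it, limit read from the data, passing the limit was not always enough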
PAX8 reporter = inhibitors of PAX8-driven TPO luciferase reporter, primary screen, RMG-I cells, single concentration. 360,000 tested, 1.2% active. SteadyGlo, 24 h. inhibition, % at 12.6 µM. AID 652154, 2013;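 active = mean replicate inhibition at least 60% with every replicate also reaching 60%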;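 also: luciferase light reporting Pax8 driven TPO promoter activity; plate controls were median of neutral control wells for no effect and mitoxantrone controls for full effect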
Active calls of the source: *; ! = a repeat was not active; [ ] = remark or other dose.

Screening Cc1cccc(OCC(=O)Nc2ccc(NC(=O)c3ccco3)cc2)c1 returned HIV Env fusion -6, CDK5 p35 inh -1, GSIS activator 75*, Cneo AK release -2, dFosB activator inconclusive and PAX8 reporter -24.
Screening C=CCOc1ccccc1CN(C(=O)CCl)c1ccc2c(c1)OCO2 returned HIV Env fusion -4, CDK5 p35 inh 2, GSIS activator 2, Cneo AK release -2, dFosB activator -10 and PAX8 reporter 121*.
Screening C[C@@H](NC(=O)C[C@@H]1C=C[C@@H](NC(=O)Cc2ccccn2)[C@H](CO)O1)c1ccccc1 returned GSIS activator -4 and Cneo AK release 1.
Screening c1ccc(N2CCN(c3ncnc4scc(-c5cccs5)c34)CC2)cc1 returned HIV Env fusion 82*, CDK5 p35 inh -1, GSIS activator 5, Cneo AK release -3 and dFosB activator -4.
For C[C@H]1CCCCO[C@H](CN(C)C(=O)Nc2ccc(F)cc2)[C@@H](C)CN([C@@H](C)CO)C(=O)c2cc(NS(=O)(=O)c3ccc(Cl)cc3)ccc2O1 the results were HIV Env fusion 3[16.7 µM], GSIS activator -4, Cneo AK release 85* and PAX8 reporter 17.
`O=C(COc1ccccc1)NC(=S)Nc1cccc(NC(=O)c2ccccc2Cl)c1` gave CDK5 p35 inh -6, GSIS activator -4, Cneo AK release 0, dFosB activator -8 and PAX8 reporter 17.
CC(C)NC(=O)c1ccc2c3n(nc2c1)-c1ccc(Cl)cc1CO3 was read as HIV Env fusion -124, CDK5 p35 inh 0, GSIS activator -12, Cneo AK release 0, dFosB activator -6 and PAX8 reporter -283.
For C[C@@H]1CCCCO[C@@H](CN(C)Cc2ccc(C(F)(F)F)cc2)[C@@H](C)CN([C@@H](C)CO)C(=O)c2cc(NS(=O)(=O)c3ccc(F)cc3)ccc2O1 the results were HIV Env fusion 18[16.7 µM], GSIS activator 12, Cneo AK release 0 and PAX8 reporter 86*.
Cc1noc(C)c1S(=O)(=O)Nc1ccc2c(c1)C(=O)N([C@@H](C)CO)C[C@@H](C)[C@@H](CN(C)Cc1ccc(Cl)c(Cl)c1)OCCCC[C@@H](C)O2 was read as HIV Env fusion -3[16.7 µM], GSIS activator -6, Cneo AK release 3 and PAX8 reporter 65*.
For C=CCNC(=O)COc1coc(CN2CCN(C(=O)c3ccco3)CC2)cc1=O the results were HIV Env fusion -1, CDK5 p35 inh 0, GSIS activator 49*, Cneo AK release 1 and dFosB activator 3.
Screening CC(C)C#Cc1ccc([C@@H]2[C@H](CO)N3CCCCN(C(=O)c4ccc5c(c4)OCO5)C[C@@H]23)cc1 returned GSIS activator -17, Cneo AK release 111* and PAX8 reporter 10.
Screening CC1C(=O)Nc2ccc(S(=O)(=O)N3CCN(c4cccc(C(F)(F)F)c4)CC3)cc2NC1=O (configuration not stated) returned HIV Env fusion 3, CDK5 p35 inh 2, GSIS activator -36, Cneo AK release -3, dFosB activator -7 and PAX8 reporter 68*.
`CCCCOc1ccc(C(=O)Nc2ccc3c(c2)C(=O)NC3=O)cc1` gave HIV Env fusion 5, CDK5 p35 inh 1, GSIS activator 28, Cneo AK release -5, dFosB activator 6 and PAX8 reporter -6.
For Cc1ccc(NC(=O)Cc2ccc(-n3cccc3)cc2)c(C)c1 the results were CDK5 p35 inh -3, GSIS activator 16, Cneo AK release 1, dFosB activator 5 and PAX8 reporter -6.
Screening COc1ccc(Nc2c3c(nc4ccccc24)CCC3)cc1 returned HIV Env fusion 35, CDK5 p35 inh 0, GSIS activator 74*, Cneo AK release 1, dFosB activator 5 and PAX8 reporter 33.
COc1ccc(NC(=O)N2CCN(c3nc(-c4cccc(OC)c4)cs3)CC2)cc1 was read as HIV Env fusion 63*, CDK5 p35 inh 2, GSIS activator -25, Cneo AK release -5 and dFosB activator -9.
Screening COc1cccc(CNC(=O)C[C@H]2C=C[C@@H](NC(=O)C3CCC3)[C@H](CO)O2)c1 returned HIV Env fusion -22[16.7 µM], GSIS activator 5 and PAX8 reporter -13.
O=C(NC12CC3CC(CC(C3)C1)C2)c1ccccc1 was read as HIV Env fusion 9, CDK5 p35 inh 0, GSIS activator 0, Cneo AK release -18, dFosB activator 0 and PAX8 reporter -19.
Screening C[C@@H]1CN([C@@H](C)CO)C(=O)CCCn2cc(nn2)CO[C@H]1CN(C)S(=O)(=O)c1cccs1 returned HIV Env fusion 8, GSIS activator 2, Cneo AK release 3 and PAX8 reporter -16.
Screening C[C@H]1CN([C@@H](C)CO)C(=O)c2cccc(NC(=O)NC3CCCCC3)c2O[C@@H]1CN(C)S(=O)(=O)c1ccc(Cl)cc1 returned GSIS activator -20, Cneo AK release 0 and PAX8 reporter -1.
Screening COc1ccc(NC(=O)Cn2cnc3ccccc3c2=O)cc1OC returned HIV Env fusion -1, CDK5 p35 inh -6, GSIS activator 0, dFosB activator 0 and PAX8 reporter 4.
`O=C(C[C@H]1CC[C@@H](NS(=O)(=O)c2ccc(F)cc2)[C@H](CO)O1)NCc1ccc(Cl)c(Cl)c1` gave HIV Env fusion -5[16.7 µM], GSIS activator -14, Cneo AK release -8 and PAX8 reporter 26.
C[C@@]12C(=O)OC(=O)[C@]1(C)C1CCC2O1 was read as HIV Env fusion 105*, CDK5 p35 inh 0, GSIS activator -23, Cneo AK release 0, dFosB activator 7 and PAX8 reporter 112*.
`COc1ccc(C#Cc2ccc([C@@H]3[C@H](CO)N4CCCCN(C(=O)Nc5ccc(F)cc5)C[C@@H]34)cc2)cc1` gave GSIS activator -13, Cneo AK release 0 and PAX8 reporter 107*.
Cc1cccc(C(=O)c2cnc3ccccc3c2-c2ccccc2)c1 was read as HIV Env fusion 73*, CDK5 p35 inh 0, Cneo AK release 0 and dFosB activator -5.
For CCOc1ccc(CCNC(=O)COC(=O)/C=C/c2ccco2)cc1OCC the results were HIV Env fusion -29, CDK5 p35 inh 1, GSIS activator 44*, Cneo AK release -4, dFosB activator -10 and PAX8 reporter 8.

From PubChem
